Measurements taken from ChEMBL document CHEMBL1134940, “Highly potent non-peptidic inhibitors of the HCV NS3/NS4A serine protease” (Bioorg Med Chem Lett, 2002).

Key:
Assay type in all cases: protein-complex assay, Hepacivirus hominis
[1] = target: T1, Hepatitis C virus serine protease, NS3/NS4A (Hepatitis C virus, UniProt A3EZI9+D2K2A8); test: Inhibition of HCV serine protease NS3/NS4A in the presence of EDTA
Summary of the method: (§1)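 No Zn(II) added; EDTA included. Inhibitor at varying concentrations preincubated 30 min at room temperature (21–24 °C). Reaction started with the quenched-fluorescence substrate Ac-DED(Edans)EE-Abu[COO]-ASK(Dabcyl)-CONH₂.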

[2] = target: T1, Hepatitis C virus serine protease, NS3/NS4A; test: Inhibition of HCV serine protease NS3/NS4A in the presence of Zn
Summary of the method: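 Same setup run with ZnCl₂ added instead of EDTA. NS3 protease construct (first 183 residues; 12 nM active sites) plus the 17-residue NS4A surrogate peptide. Inhibitor at several concentrations preincubated 30 min at 21–24 °C. The Edans/Dabcyl quenched-fluorescence depsipeptide substrate was then added to start the reaction.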

[3] = target: T1, Hepatitis C virus serine protease, NS3/NS4A; test: Inhibition of HCV serine protease NS3/NS4A in the presence of EDTA.; summary of the method: as §1

T1 sequence (D2K2A8 whole entry): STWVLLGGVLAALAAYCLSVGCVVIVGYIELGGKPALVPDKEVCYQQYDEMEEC
T1 sequence (A3EZI9 whole entry): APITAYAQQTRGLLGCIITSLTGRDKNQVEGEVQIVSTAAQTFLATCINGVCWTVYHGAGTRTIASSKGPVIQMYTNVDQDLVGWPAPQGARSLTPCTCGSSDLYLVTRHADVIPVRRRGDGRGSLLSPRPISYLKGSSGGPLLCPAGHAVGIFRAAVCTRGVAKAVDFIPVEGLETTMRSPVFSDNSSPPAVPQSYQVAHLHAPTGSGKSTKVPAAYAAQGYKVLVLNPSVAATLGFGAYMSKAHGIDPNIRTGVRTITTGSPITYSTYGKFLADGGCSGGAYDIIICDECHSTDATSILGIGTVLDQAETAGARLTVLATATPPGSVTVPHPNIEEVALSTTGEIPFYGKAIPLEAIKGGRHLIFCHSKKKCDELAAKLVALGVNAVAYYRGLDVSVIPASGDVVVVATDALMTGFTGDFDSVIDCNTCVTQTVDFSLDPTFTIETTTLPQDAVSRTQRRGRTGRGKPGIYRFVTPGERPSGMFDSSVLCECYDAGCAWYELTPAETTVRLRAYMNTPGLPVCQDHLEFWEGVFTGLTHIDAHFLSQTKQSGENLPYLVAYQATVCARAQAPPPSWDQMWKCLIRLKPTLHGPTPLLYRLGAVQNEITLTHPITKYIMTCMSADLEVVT

SMILES | Ki [1] [µM] | Ki [2] [µM] | Ki [3] [µM]
COP(=O)(O)CC(NC(=O)c1ccc2nc(Cc3nc4ccc(C(N)=O)cc4[nH]3)n(C)c2c1)C(=O)O (centres undefined) | 38.1 | 1.36 | 
Cn1c(Cc2nc3c(F)c(F)c(F)c(F)c3[nH]2)nc2ccc(C(=O)NC(CP(=O)(O)O)C(=O)O)cc21 (centres undefined) |  | 0.28 | 17
Cn1c(C(F)(F)c2nc3ccc(C(=O)NC(CP(=O)(O)O)C(=O)O)cc3[nH]2)nc2ccc(C(=O)NC(CP(=O)(O)O)C(=O)O)cc21 (centres undefined) |  | 0.073 | 15
Cn1c(Cc2nc3ccc(C(=O)NC(CP(=O)(O)O)C(=O)O)cc3[nH]2)nc2ccc(C(=O)NC(CP(=O)(O)O)C(=O)O)cc21 (centres undefined) |  | 0.1 | 21
CC(c1nc2ccccc2[nH]1)c1nc2ccc(C(=O)NC(CP(=O)(O)O)C(=O)O)cc2n1C (centres undefined) | 215 | 0.23 | 
Cn1c(C(F)(F)c2nc3cc(F)c(F)cc3[nH]2)nc2ccc(C(=O)NC(CP(=O)(O)O)C(=O)O)cc21 (centres undefined) |  | 4 | 15
Cn1c(Cc2nc3c(F)cc(F)cc3[nH]2)nc2ccc(C(=O)NC(CP(=O)(O)O)C(=O)O)cc21 (centres undefined) | 58 | 0.24 | 
Cn1c(Cc2nc3cc(C(F)(F)F)ccc3[nH]2)nc2ccc(C(=O)NC(CP(=O)(O)O)C(=O)O)cc21 (centres undefined) | 70 | 0.41 | 
Cc1cccc2[nH]c(C(F)(F)c3nc4ccc(C(=O)NC(CP(=O)(O)O)C(=O)O)cc4n3C)nc12 (centres undefined) |  | 21 | 66
Cn1c(Cc2nc3cc(F)ccc3[nH]2)nc2ccc(C(=O)NC(CP(=O)(O)O)C(=O)O)cc21 (centres undefined) | 95 | 0.28 | 
Cn1c(Cc2nc3c(F)c(F)c(F)cc3[nH]2)nc2ccc(C(=O)NC(CP(=O)(O)O)C(=O)O)cc21 (centres undefined) |  | 0.2 | 21
CC(c1nc2ccc(C(N)=O)cc2[nH]1)c1nc2cc(C(=O)C(CP(=O)(O)O)C(=O)O)ccc2n1C (centres undefined) | > 300 | > 300 | 
Cn1c(C(F)(F)c2nc3ccccc3[nH]2)nc2ccc(C(=O)NC(CP(=O)(O)O)C(=O)NC(CP(=O)(O)O)C(=O)O)cc21 (centres undefined) |  | 0.82 | 19.6
CC(C)CCn1c(Cc2nc3ccccc3[nH]2)nc2ccc(C(=O)NC(CP(=O)(O)O)C(=O)O)cc21 (centres undefined) |  | 0.87 | > 300
COC(=O)C(CP(=O)(O)O)NC(=O)c1ccc2[nH]c(C(F)(F)c3nc4ccc(C(=O)NC(CP(=O)(O)O)C(=O)OC)cc4n3C)nc2c1 (centres undefined) |  | 0.277 | 32
Cn1c(C(F)c2nc3c(F)c(F)cc(F)c3[nH]2)nc2ccc(C(=O)NC(CP(=O)(O)O)C(=O)O)cc21 (centres undefined) |  | 0.55 | 72
CC(c1ncc[nH]1)c1nc2ccc(C(=O)NC(CP(=O)(O)O)C(=O)O)cc2n1C (centres undefined) | 110 | 83 | 
Cn1c(Cc2nc3cc(F)c(F)cc3[nH]2)nc2ccc(C(=O)NC(CP(=O)(O)O)C(=O)O)cc21 (centres undefined) | 25 | 0.21 | 
Cn1c(Cc2nc3ccc(O)cc3[nH]2)nc2ccc(C(=O)NC(CP(=O)(O)O)C(=O)O)cc21 (centres undefined) |  | 0.19 | 250
CC(C)Cn1c(Cc2nc3ccccc3[nH]2)nc2ccc(C(=O)NC(CP(=O)(O)O)C(=O)O)cc21 (centres undefined) |  | 0.37 | > 300
Cn1c(C(F)c2nc3ccccc3[nH]2)nc2ccc(C(=O)NC(CP(=O)(O)O)C(=O)O)cc21 (centres undefined) |  | 0.47 | 37
Cn1c(Cc2nc3c(F)c(F)ccc3[nH]2)nc2ccc(C(=O)NC(CP(=O)(O)O)C(=O)O)cc21 (centres undefined) |  | 0.27 | 140
Cn1c(C(F)(F)c2nc3cc(F)ccc3[nH]2)nc2ccc(C(=O)NC(CP(=O)(O)O)C(=O)O)cc21 (centres undefined) |  | 1.3 | 55

Second part, the compound after the results:

Ki [1] [µM] | Ki [2] [µM] | Ki [3] [µM] | SMILES
 | 0.61 | > 300 | CC(C)(C)Cn1c(Cc2nc3ccccc3[nH]2)nc2ccc(C(=O)NC(CP(=O)(O)O)C(=O)O)cc21 (centres undefined)
150 | 32 |  | CC(=O)NCc1nc2ccc(C(=O)NC(CP(=O)(O)O)C(=O)O)cc2n1C (centres undefined)
181 | 1.2 |  | CC(c1nc2ccccc2[nH]1)c1nc2cccc(C(=O)NC(CP(=O)(O)O)C(=O)O)c2n1C (centres undefined)
 | 10 | > 300 | Cc1cccc2[nH]c(Cc3nc4ccc(C(=O)NC(CP(=O)(O)O)C(=O)O)cc4n3C)nc12 (centres undefined)
 | 0.027 | 1 | Cn1c(C(F)(F)c2nc3ccc(C(=O)NC(CP(=O)(O)O)C(=O)O)cc3[nH]2)nc2ccc(C(=O)NC(CP(=O)(O)O)C(=O)NC(CP(=O)(O)O)C(=O)O)cc21 (centres undefined)
 | 2.9 | 12 | Cn1c(C(F)(F)c2nc3c(F)c(F)cc(F)c3[nH]2)nc2ccc(C(=O)NC(CP(=O)(O)O)C(=O)O)cc21 (centres undefined)
140 | 3.8 |  | Cn1c(Cc2nc3ccc(C(=O)NC(CP(=O)(O)O)C(=O)O)cc3n2C)nc2ccccc21 (centres undefined)
 | 0.49 | 24 | COc1cccc2[nH]c(Cc3nc4ccc(C(=O)NC(CP(=O)(O)O)C(=O)O)cc4n3C)nc12 (centres undefined)
 |  | 1.1 | Cn1c(C(F)(F)c2nc3ccccc3[nH]2)nc2ccc(C(=O)NC(CP(=O)(O)O)C(=O)O)cc21 (centres undefined)
 | 1.4 | 25 | Cn1c(C(F)(F)c2nc3c(F)cc(F)cc3[nH]2)nc2ccc(C(=O)NC(CP(=O)(O)O)C(=O)O)cc21 (centres undefined)
 | 0.24 | 98 | Cc1ccc2nc(Cc3nc4ccc(C(=O)NC(CP(=O)(O)O)C(=O)O)cc4n3C)[nH]c2c1 (centres undefined)
 | 0.66 | 91 | Cn1c(C(F)c2nc3c(F)cc(F)cc3[nH]2)nc2ccc(C(=O)NC(CP(=O)(O)O)C(=O)O)cc21 (centres undefined)
> 300 | 68 |  | Cn1c(Cc2nc3ccc(C(N)=O)cc3[nH]2)nc2ccc(C(=O)NCC(=O)O)cc21
 | 0.45 | > 300 | Cn1c(Cc2nc3ccccc3[nH]2)nc2ccc(C(=O)NC(CP(=O)(O)O)C(=O)O)cc21 (centres undefined)
 | 12 | > 300 | CC(C)n1c(Cc2nc3ccccc3[nH]2)nc2ccc(C(=O)NC(CP(=O)(O)O)C(=O)O)cc21 (centres undefined)
 | 0.35 | 22 | Cn1c(Cc2nc3c(F)cc(F)c(F)c3[nH]2)nc2ccc(C(=O)NC(CP(=O)(O)O)C(=O)O)cc21 (centres undefined)
 | 0.2 | 187 | COc1ccc2nc(Cc3nc4ccc(C(=O)NC(CP(=O)(O)O)C(=O)O)cc4n3C)[nH]c2c1 (centres undefined)
 | 2.4 | 38 | Cn1c(C(F)(F)c2nc3ccc(Cl)cc3[nH]2)nc2ccc(C(=O)NC(CP(=O)(O)O)C(=O)O)cc21 (centres undefined)
 | 1.2 | 74 | Cn1c(C(F)(F)c2nc3ccc(C(N)=O)cc3[nH]2)nc2ccc(C(=O)NC(CP(=O)(O)O)C(=O)O)cc21 (centres undefined)
130 | 0.38 |  | Cn1c(Cc2nc3ccc(Cl)cc3[nH]2)nc2ccc(C(=O)NC(CP(=O)(O)O)C(=O)O)cc21 (centres undefined)
 | 0.2 | 170 | Cn1c(Cc2nc3cc(C(N)=O)ccc3[nH]2)nc2ccc(C(=O)NC(CP(=O)(O)O)C(=O)O)cc21 (centres undefined)
 | 0.14 | 140 | O=C(NC(CP(=O)(O)O)C(=O)O)c1ccc2nc(Cc3nc4ccccc4[nH]3)n(CC3CC3)c2c1 (centres undefined)
